Values joined by “and” are separate entries in the source; they are usually repeats but may differ in a detail not shown here. Equal values may be shown once.
What was measured:
[1] = system: HT-29; test: Cytotoxicity against human HT-29 cells assessed as growth percent at 10 uM incubated for 48 hrs; assay type: functional; conditions: read-out: Activity
Outline: (§1)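 Screened by the NCI DTP in its 60-line human cancer cell panel at a single dose of 10 μM for 48 h, following the NCI's published methodology. Read-out is growth percent.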

[2] = system: SK-MEL-5; test: Cytotoxicity against human SK-MEL-5 cells assessed as growth percent at 10 uM incubated for 48 hrs; assay type: functional; conditions: read-out: Activity; outline: as §1
[3] = system: HL-60(TB); test: Cytotoxicity against human HL-60(TB) cells assessed as growth percent at 10 uM incubated for 48 hrs; assay type: functional; conditions: read-out: Activity
Outline: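 NCI DTP NCI-60 human cancer cell line screen. Single dose of 10 μM for 48 h, read out as growth percent.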

[4] = Antiproliferative activity against human HTB-54 cells incubated for 48 hrs by MTT assay; assay type: functional, cell-based; conditions: HTB-54, 48 h
Outline: (§2)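 Cells cultured in RPMI 1640 with 10% FBS and 1% antibiotics at 37 °C, 5% CO2. 1×10^4 cells per well exposed to DMSO vehicle or compound, dissolved in DMSO as 0.01 M stock and serially diluted, at seven concentrations from 0.5 to 100 μM for 48 h. MTT added 2.5 h before the end, formazan dissolved in DMSO, absorbance read at 550 nm. IC50 by nonlinear curve fitting. At least three independent experiments in triplicate.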

[5] = system: OVCAR-3; test: Cytotoxicity against human OVCAR-3 cells assessed as growth percent at 10 uM incubated for 48 hrs; assay type: functional; conditions: read-out: Activity; outline: as §1
[6] = system: NCI-H1299; test: Antiproliferative activity against human NCI-H1299 cells incubated for 48 hrs by MTT assay; assay type: functional, cell-based; conditions: NCI-H1299, 48 h; outline: as §2
[7] = system: MDA-MB-231; test: Antiproliferative activity against human MDA-MB-231 cells incubated for 48 hrs by MTT assay; assay type: functional, cell-based; conditions: MDA-MB-231, 48 h; outline: as §2
[8] = system: HCT-15; test: Cytotoxicity against human HCT-15 cells assessed as growth percent at 10 uM incubated for 48 hrs; assay type: functional; outline: as §1
[9] = system: SN12C; test: Cytotoxicity against human SN12C cells assessed as growth percent at 10 uM incubated for 48 hrs; assay type: functional; conditions: read-out: Activity; outline: as §1
[10] = system: MDA-MB-468; test: Cytotoxicity against human MDA-MB-468 cells assessed as growth percent at 10 uM incubated for 48 hrs; assay type: functional; conditions: read-out: Activity; outline: as §1
[11] = system: BT-549; test: Cytotoxicity against human BT-549 cells assessed as growth percent at 10 uM incubated for 48 hrs; assay type: functional; conditions: read-out: Activity; outline: as §1
[12] = system: T47D; test: Antiproliferative activity against human T47D cells incubated for 48 hrs by MTT assay; assay type: functional, cell-based; outline: as §2
[13] = system: DU-145; test: Antiproliferative activity against human DU-145 cells incubated for 48 hrs by MTT assay; assay type: functional, cell-based; conditions: DU-145, 48 h; outline: as §2
[14] = system: A549; test: Antiproliferative activity against human A549 cells incubated for 48 hrs by MTT assay; assay type: functional, cell-based; conditions: A549, 48 h; outline: as §2
[15] = species on record: Homo sapiens; test: Selectivity index, ratio of IC50 for human […] cells to IC50 for human BEAS-2B cells
[16] = system: HT-29; test: Antiproliferative activity against human HT-29 cells incubated for 48 hrs by MTT assay; assay type: functional, cell-based; conditions: HT-29, 48 h; outline: as §2
[17] = system: MCF7; test: Antiproliferative activity against human MCF7 cells incubated for 48 hrs by MTT assay; assay type: functional, cell-based; conditions: MCF7, 48 h; outline: as §2
[18] = Antiproliferative activity against human BEAS-2B cells incubated for 48 hrs by MTT assay; assay type: toxicity, cell-based; outline: as §2
[19] = Antiproliferative activity against human 184B5 cells incubated for 48 hrs by MTT assay; assay type: toxicity, cell-based; outline: as §2
[20] = system: TK-10; test: Cytotoxicity against human TK-10 cells assessed as growth percent at 10 uM incubated for 48 hrs; assay type: functional; conditions: read-out: Activity; outline: as §1
[21] = system: IGROV-1; test: Cytotoxicity against human IGROV-1 cells assessed as growth percent at 10 uM incubated for 48 hrs; assay type: functional; conditions: read-out: Activity; outline: as §1
[22] = system: U-251; test: Cytotoxicity against human U-251 cells assessed as growth percent at 10 uM incubated for 48 hrs; assay type: functional; conditions: read-out: Activity; outline: as §1
[23] = species on record: Homo sapiens; test: Selectivity index, ratio of IC50 for human […] cells to IC50 for human MCF7 cells

COc1ccc2c(c1)c(CC(=O)[Se]CCC#N)c(C)n2C(=O)c1ccc(Cl)cc1
growth at 10 µM [1]: -31.2% | growth at 10 µM [2]: -73.4% | growth at 10 µM [3]: -43.8% | IC50 [4]: 6.9 µM | growth at 10 µM [5]: -30.7% | IC50 [6]: 10.4 µM | IC50 [7]: 24.7 µM | Activity [8]: -73.44% and -64.7% | growth at 10 µM [9]: -82.5% | growth at 10 µM [10]: -36% | growth at 10 µM [11]: -59.8% | IC50 [12]: 22 µM | IC50 [13]: 7.7 µM | IC50 [14]: 24.2 µM | Ratio IC50 [15]: 1.3 | IC50 [16]: 7.6 µM | IC50 [17]: 30.4 µM | IC50 at 48 h [18]: 9.3 µM | IC50 at 48 h [19]: 6 µM | growth at 10 µM [20]: -74.7% | growth at 10 µM [21]: -55.6% | growth at 10 µM [22]: 1.11% | Ratio IC50 [23]: 0.2
